Reference: ChEMBL document CHEMBL1151428, “Capability of 11 antipneumococcal antibiotics to select for resistance by multistep and single-step methodologies” (2007)
Converted amounts (≈) assume the structure as drawn.

Key:
Type in all cases: functional
Streptococcus pneumoniae [1] = experiment: Antimicrobial activity against drug-resistant Streptococcus pneumoniae isolate 3665 after 50 passages by multi-step resistance selection technique
How it was run: (§1)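 Daily serial passage in broth at subinhibitory drug levels: 1 ml cation-adjusted Mueller-Hinton broth with 5% lysed horse blood; fresh broth for tigecycline. Each day 10 μl inoculum taken from the tube one to two dilutions below MIC matching growth-control turbidity, used to set next MIC. Continued until ≥8-fold MIC rise, minimum 14, maximum 50 passages; MIC read by macrodilution.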

Streptococcus pneumoniae [2] = experiment: Antimicrobial activity against drug-resistant Streptococcus pneumoniae isolate 1077 after 29 passages with azithromycin measured after 10 antibiotic-free subculture by multi-step resistance selection technique
How it was run: (§2)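 Mutants selected by daily broth passage in subinhibitory drug in cation-adjusted Mueller-Hinton broth with 5% lysed horse blood. Stability was tested by 10 daily passages on blood agar without antibiotic, then macrodilution MIC.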

Streptococcus pneumoniae [3] = experiment: Antimicrobial activity against drug-resistant Streptococcus pneumoniae isolate 3676 after 14 passages with Telithromycin measured after 10 antibiotic-free subculture by multi-step resistance selection technique
Streptococcus pneumoniae [4] = experiment: Antimicrobial activity against drug-resistant Streptococcus pneumoniae isolate 37 by NCCLS M7-A7 method
Streptococcus pneumoniae [5] = experiment: Antimicrobial activity against drug-resistant Streptococcus pneumoniae isolate 1077 by NCCLS M7-A7 method
Streptococcus pneumoniae [6] = experiment: Antimicrobial activity against drug-resistant Streptococcus pneumoniae isolate 3274 after 50 passages by multi-step resistance selection technique
How it was run: (§3)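 Daily serial passage in subinhibitory drug levels in 1 ml cation-adjusted Mueller-Hinton broth with 5% lysed horse blood; fresh broth for tigecycline. Each day, 10 μl were taken from the tube one to two dilutions below the MIC whose turbidity matched the growth control, and used to set the next MIC. MIC by macrodilution.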

Streptococcus pneumoniae [7] = experiment: Antimicrobial activity against drug-resistant Streptococcus pneumoniae isolate 3676 after 44 passages with clarithromycin measured after 10 antibiotic-free subculture by multi-step resistance selection technique
Streptococcus pneumoniae [8] = experiment: Antimicrobial activity against drug-resistant Streptococcus pneumoniae isolate 3413 by NCCLS M7-A7 method
Streptococcus pneumoniae [9] = experiment: Antimicrobial activity against drug-resistant Streptococcus pneumoniae isolate 2527 after 14 passages with gemifloxacin measured after 10 antibiotic-free subculture by multi-step resistance selection technique; how it was run: as §2
Streptococcus pneumoniae [10] = experiment: Antimicrobial activity against drug-resistant Streptococcus pneumoniae isolate 1076 after 35 passages with moxifloxacin measured after 10 antibiotic-free subculture by multi-step resistance selection technique; how it was run: as §2
Streptococcus pneumoniae [11] = experiment: Antimicrobial activity against drug-resistant Streptococcus pneumoniae isolate 3413 after 50 passages by multi-step resistance selection technique; how it was run: as §3
Streptococcus pneumoniae [12] = experiment: Antimicrobial activity against drug-resistant Streptococcus pneumoniae isolate 1077 after 49 passages by multi-step resistance selection technique
How it was run: as §3, with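 “MIC. […]” for “MIC.”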

Streptococcus pneumoniae [13] = experiment: Antimicrobial activity against drug-resistant Streptococcus pneumoniae isolate 24 after 50 passages with moxifloxacin measured after 10 antibiotic-free subculture by multi-step resistance selection technique; how it was run: as §2
Streptococcus pneumoniae [14] = experiment: Antimicrobial activity against drug-resistant Streptococcus pneumoniae isolate 3274 by NCCLS M7-A7 method
Streptococcus pneumoniae [15] = experiment: Antimicrobial activity against drug-resistant Streptococcus pneumoniae isolate 3665 after 26 passages with clarithromycin measured after 10 antibiotic-free subculture by multi-step resistance selection technique
Streptococcus pneumoniae [16] = experiment: Antimicrobial activity against drug-resistant Streptococcus pneumoniae isolate 3243 after 41 passages with clarithromycin measured after 10 antibiotic-free subculture by multi-step resistance selection technique
Streptococcus pneumoniae [17] = experiment: Antimicrobial activity against drug-resistant Streptococcus pneumoniae isolate 1077 after 15 passages with Telithromycin measured after 10 antibiotic-free subculture by multi-step resistance selection technique; how it was run: as §2
Streptococcus pneumoniae [18] = experiment: Antimicrobial activity against drug-resistant Streptococcus pneumoniae isolate 1635 after 49 passages with clarithromycin measured after 10 antibiotic-free subculture by multi-step resistance selection technique
Streptococcus pneumoniae [19] = experiment: Antimicrobial activity against drug-resistant Streptococcus pneumoniae isolate 24 after 14 passages with Telithromycin measured after 10 antibiotic-free subculture by multi-step resistance selection technique; how it was run: as §2
Streptococcus pneumoniae [20] = experiment: Antimicrobial activity against drug-resistant Streptococcus pneumoniae isolate 3665 by NCCLS M7-A7 method
Streptococcus pneumoniae [21] = experiment: Antimicrobial activity against drug-resistant Streptococcus pneumoniae isolate 3274 after 48 passages with Telithromycin measured after 10 antibiotic-free subculture by multi-step resistance selection technique; how it was run: as §2
Streptococcus pneumoniae [22] = experiment: Antimicrobial activity against drug-resistant Streptococcus pneumoniae isolate 3676 by NCCLS M7-A7 method
Streptococcus pneumoniae [23] = experiment: Antimicrobial activity against drug-resistant Streptococcus pneumoniae isolate 1635 after 14 passages with azithromycin measured after 10 antibiotic-free subculture by multi-step resistance selection technique; how it was run: as §2
Streptococcus pneumoniae [24] = experiment: Antimicrobial activity against drug-resistant Streptococcus pneumoniae isolate 1635 after 14 passages with clindamycin measured after 10 antibiotic-free subculture by multi-step resistance selection technique
Streptococcus pneumoniae [25] = experiment: Antimicrobial activity against drug-resistant Streptococcus pneumoniae isolate 3676 after 50 passages by multi-step resistance selection technique; how it was run: as §1
Streptococcus pneumoniae [26] = experiment: Antimicrobial activity against drug-resistant Streptococcus pneumoniae isolate 2527 after 20 passages with azithromycin measured after 10 antibiotic-free subculture by multi-step resistance selection technique; how it was run: as §2
Streptococcus pneumoniae [27] = experiment: Antimicrobial activity against drug-resistant Streptococcus pneumoniae isolate 1077 after 49 passages with clindamycin measured after 10 antibiotic-free subculture by multi-step resistance selection technique
Streptococcus pneumoniae [28] = experiment: Antimicrobial activity against drug-resistant Streptococcus pneumoniae isolate 3009 after 19 passages with moxifloxacin measured after 10 antibiotic-free subculture by multi-step resistance selection technique; how it was run: as §2
Streptococcus pneumoniae [29] = experiment: Antimicrobial activity against drug-resistant Streptococcus pneumoniae isolate 1076 by NCCLS M7-A7 method
Streptococcus pneumoniae [30] = experiment: Antimicrobial activity against drug-resistant Streptococcus pneumoniae isolate 3009 after 21 passages with gemifloxacin measured after 10 antibiotic-free subculture by multi-step resistance selection technique; how it was run: as §2
Streptococcus pneumoniae [31] = experiment: Antimicrobial activity against drug-resistant Streptococcus pneumoniae isolate 3665 after 38 passages with moxifloxacin measured after 10 antibiotic-free subculture by multi-step resistance selection technique
Streptococcus pneumoniae [32] = experiment: Antimicrobial activity against drug-resistant Streptococcus pneumoniae isolate 3243 after 29 passages with Telithromycin measured after 10 antibiotic-free subculture by multi-step resistance selection technique; how it was run: as §2
Streptococcus pneumoniae [33] = experiment: Antimicrobial activity against drug-resistant Streptococcus pneumoniae isolate 3413 after 30 passages with Telithromycin measured after 10 antibiotic-free subculture by multi-step resistance selection technique; how it was run: as §2
Streptococcus pneumoniae [34] = experiment: Antimicrobial activity against drug-resistant Streptococcus pneumoniae isolate 1635 after 14 passages by multi-step resistance selection technique
How it was run: as §3, with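 “MIC. […]” for “MIC.”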

Streptococcus pneumoniae [35] = experiment: Antimicrobial activity against drug-resistant Streptococcus pneumoniae isolate 37 after 14 passages with Telithromycin measured after 10 antibiotic-free subculture by multi-step resistance selection technique
Streptococcus pneumoniae [36] = experiment: Antimicrobial activity against drug-resistant Streptococcus pneumoniae isolate 3243 by NCCLS M7-A7 method
Streptococcus pneumoniae [37] = experiment: Antimicrobial activity against drug-resistant Streptococcus pneumoniae isolate 3676 after 50 passages with moxifloxacin measured after 10 antibiotic-free subculture by multi-step resistance selection technique
Streptococcus pneumoniae [38] = experiment: Antimicrobial activity against drug-resistant Streptococcus pneumoniae isolate 3243 after 20 passages with moxifloxacin measured after 10 antibiotic-free subculture by multi-step resistance selection technique; how it was run: as §2
Streptococcus pneumoniae [39] = experiment: Antimicrobial activity against drug-resistant Streptococcus pneumoniae isolate 3009 by NCCLS M7-A7 method
Streptococcus pneumoniae [40] = experiment: Antimicrobial activity against drug-resistant Streptococcus pneumoniae isolate 3009 after 25 passages with clarithromycin measured after 10 antibiotic-free subculture by multi-step resistance selection technique
Streptococcus pneumoniae [41] = experiment: Antimicrobial activity against drug-resistant Streptococcus pneumoniae isolate 2527 by NCCLS M7-A7 method
Streptococcus pneumoniae [42] = experiment: Antimicrobial activity against drug-resistant Streptococcus pneumoniae isolate 3665 after 14 passages with Telithromycin measured after 10 antibiotic-free subculture by multi-step resistance selection technique
Streptococcus pneumoniae [43] = experiment: Antimicrobial activity against drug-resistant Streptococcus pneumoniae isolate 3009 after 50 passages by multi-step resistance selection technique
How it was run: as §3, with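 “MIC. […]” for “MIC.”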

Streptococcus pneumoniae [44] = experiment: Antimicrobial activity against drug-resistant Streptococcus pneumoniae isolate 3243 after 33 passages with azithromycin measured after 10 antibiotic-free subculture by multi-step resistance selection technique; how it was run: as §2
Streptococcus pneumoniae [45] = experiment: Antimicrobial activity against drug-resistant Streptococcus pneumoniae isolate 2527 after 50 passages by multi-step resistance selection technique
How it was run: as §3, with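 “MIC. […]” for “MIC.”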

Streptococcus pneumoniae [46] = experiment: Antimicrobial activity against drug-resistant Streptococcus pneumoniae isolate 1635 by NCCLS M7-A7 method
Streptococcus pneumoniae [47] = experiment: Antimicrobial activity against drug-resistant Streptococcus pneumoniae isolate 3243 after 50 passages by multi-step resistance selection technique
How it was run: as §3, with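 “MIC. […]” for “MIC.”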

Streptococcus pneumoniae [48] = experiment: Antimicrobial activity against drug-resistant Streptococcus pneumoniae isolate 1076 after 14 passages with Telithromycin measured after 10 antibiotic-free subculture by multi-step resistance selection technique; how it was run: as §2
Streptococcus pneumoniae [49] = experiment: Antimicrobial activity against drug-resistant Streptococcus pneumoniae isolate 3009 after 18 passages with levofloxacin measured after 10 antibiotic-free subculture by multi-step resistance selection technique; how it was run: as §2
Streptococcus pneumoniae [50] = experiment: Antimicrobial activity against drug-resistant Streptococcus pneumoniae isolate 24 by NCCLS M7-A7 method

CCC[C@@H]1C[C@@H](C(=O)N[C@@H]([C@H]2O[C@H](SC)[C@H](O)[C@@H](O)[C@H]2O)[C@H](C)Cl)N(C)C1 [CLINDAMYCIN]
MIC (Streptococcus pneumoniae [1]): 0.03 µg/mL (≈ 0.0706 µM) | MIC (Streptococcus pneumoniae [2]): 4 µg/mL (≈ 9.41 µM) | MIC (Streptococcus pneumoniae [3]): 0.03 µg/mL (≈ 0.0706 µM) | MIC (Streptococcus pneumoniae [4]): > 64 µg/mL | MIC (Streptococcus pneumoniae [5]): 0.016 µg/mL (≈ 0.0376 µM) | MIC (Streptococcus pneumoniae [6]): 0.008 µg/mL (≈ 0.0188 µM) | MIC (Streptococcus pneumoniae [7]): 0.06 µg/mL (≈ 0.141 µM) | MIC (Streptococcus pneumoniae [8]): 0.016 µg/mL (≈ 0.0376 µM) | MIC (Streptococcus pneumoniae [9]): 0.016 µg/mL (≈ 0.0376 µM) | MIC (Streptococcus pneumoniae [10]): > 64 µg/mL | MIC (Streptococcus pneumoniae [11]): 0.008 µg/mL (≈ 0.0188 µM) | MIC (Streptococcus pneumoniae [12]): 4 µg/mL (≈ 9.41 µM) | MIC (Streptococcus pneumoniae [13]): > 64 µg/mL | MIC (Streptococcus pneumoniae [14]): 0.016 µg/mL (≈ 0.0376 µM) | MIC (Streptococcus pneumoniae [15]): 0.03 µg/mL (≈ 0.0706 µM) | MIC (Streptococcus pneumoniae [16]): 1 µg/mL (≈ 2.35 µM) | MIC (Streptococcus pneumoniae [17]): 8 µg/mL (≈ 18.8 µM) | MIC (Streptococcus pneumoniae [18]): 0.25 µg/mL (≈ 0.588 µM) | MIC (Streptococcus pneumoniae [19]): > 64 µg/mL | MIC (Streptococcus pneumoniae [20]): 0.016 µg/mL (≈ 0.0376 µM) | MIC (Streptococcus pneumoniae [21]): 0.016 µg/mL (≈ 0.0376 µM) | MIC (Streptococcus pneumoniae [22]): 0.03 µg/mL (≈ 0.0706 µM) | MIC (Streptococcus pneumoniae [23]): 0.03 µg/mL (≈ 0.0706 µM) | MIC (Streptococcus pneumoniae [24]): > 64 µg/mL | MIC (Streptococcus pneumoniae [25]): 0.016 µg/mL (≈ 0.0376 µM) | MIC (Streptococcus pneumoniae [26]): 0.06 µg/mL (≈ 0.141 µM) | MIC (Streptococcus pneumoniae [27]): 8 µg/mL (≈ 18.8 µM) | MIC (Streptococcus pneumoniae [28]): 0.5 µg/mL (≈ 1.18 µM) | MIC (Streptococcus pneumoniae [29]): 64 µg/mL (≈ 151 µM) | MIC (Streptococcus pneumoniae [30]): 0.5 µg/mL (≈ 1.18 µM) | MIC (Streptococcus pneumoniae [31]): 0.03 µg/mL (≈ 0.0706 µM) | MIC (Streptococcus pneumoniae [32]): 0.03 µg/mL (≈ 0.0706 µM) | MIC (Streptococcus pneumoniae [33]): 0.06 µg/mL (≈ 0.141 µM) | MIC (Streptococcus pneumoniae [34]): > 64 µg/mL | MIC (Streptococcus pneumoniae [35]): > 64 µg/mL | MIC (Streptococcus pneumoniae [36]): 0.016 µg/mL (≈ 0.0376 µM) | MIC (Streptococcus pneumoniae [37]): 0.016 µg/mL (≈ 0.0376 µM) | MIC (Streptococcus pneumoniae [38]): 0.016 µg/mL (≈ 0.0376 µM) | MIC (Streptococcus pneumoniae [39]): 1 µg/mL (≈ 2.35 µM) | MIC (Streptococcus pneumoniae [40]): 1 µg/mL (≈ 2.35 µM) | MIC (Streptococcus pneumoniae [41]): 0.008 µg/mL (≈ 0.0188 µM) | MIC (Streptococcus pneumoniae [42]): 0.03 µg/mL (≈ 0.0706 µM) | MIC (Streptococcus pneumoniae [43]): 2 µg/mL (≈ 4.71 µM) | MIC (Streptococcus pneumoniae [44]): 0.016 µg/mL (≈ 0.0376 µM) | MIC (Streptococcus pneumoniae [45]): 0.016 µg/mL (≈ 0.0376 µM) | MIC (Streptococcus pneumoniae [46]): 0.06 µg/mL (≈ 0.141 µM) | MIC (Streptococcus pneumoniae [47]): 0.03 µg/mL (≈ 0.0706 µM) | MIC (Streptococcus pneumoniae [48]): > 64 µg/mL | MIC (Streptococcus pneumoniae [49]): 0.5 µg/mL (≈ 1.18 µM) | MIC (Streptococcus pneumoniae [50]): > 64 µg/mL
